Data from ChEMBL document CHEMBL4364289, “The structure-activity profile of mercaptobenzamides' anti-HIV activity suggests that thermodynamics of metabolism is more important than binding affinity to the target” (Eur J Med Chem, 2019).

Key:
[1] = system: Human immunodeficiency virus 1; experiment: Antiviral activity against HIV1 RF infected in human CEM-SS cells assessed as inhibition of viral replication incubated for 6 days by XTT assay; assay type: functional, organism-based
In short: (§1)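 CEM-SS cells (2.5 × 10³/well) in RPMI with 10% FBS, 2 mM L-glutamine, penicillin/streptomycin; six serial compound concentrations added with HIV-1 RF titered to give 85–95% cell killing at day 6. AZT run in parallel as positive control. Incubated 6 days at 37 °C, 5% CO2; viability by XTT (OD 450/650 nm). EC50 from percent CPE reduction; SI = TC50/EC50.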

[2] = Selectivity index, ratio of TC50 for human CEM-SS cells to EC50 for HIV1 RF infected in human CEM-SS cells; assay type: toxicity, cell-based; conditions: for selectivity ratio: CEM-SS cells, read-out: Selectivity Index; in short: as §1
[3] = (§2) Cytotoxicity against human CEM-SS cells assessed as reduction in cell viability incubated for 6 days by […]; assay type: cell-based; conditions: CEM-SS cells, read-out: TC50
In short: (§3)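 Uninfected CEM-SS cells (2.5 × 10³/well) in RPMI with 10% FBS, 2 mM L-glutamine, penicillin/streptomycin, exposed to six serial compound concentrations for 6 days at 37 °C, 5% CO2. Viability read by XTT staining (OD 450/650 nm); TC50 derived from percent viability of uninfected drug-control wells.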

[4] = Drug metabolism of compound in nucleophilic proteinogenic cysteines assessed as 2-(3-amino 3-oxopropylcarbamoyl)benzenethiolate formation
[5] = Drug metabolism of compound in glutathione assessed as 2-(3-amino 3-oxopropylcarbamoyl)benzenethiolate formation
[6] = Prodrug activation in human PBMC cells assessed as 2-(3-amino 3-oxopropylcarbamoyl)benzenethiolate formation; assay type: cell-based
[7] = Dissociation constant, pKa of compound; assay type: physicochemical
[8] = Drug metabolism of compound in phosphate buffer incubated for 12 hrs in presence of acetyl-1,2,13C2 CoA by 13C-NMR spectrometric method
In short: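 Thiol and acetyl-1,2-13C2 CoA at 10:1 stoichiometric ratio incubated in degassed (helium-sparged) 0.1 M phosphate buffer pH 7.0 (4:1 H2O/D2O) with 2% DMF, 37 °C, 12 h in a sealed NMR tube. Equilibrium confirmed by 13C NMR monitoring; equilibrium constant for thiol–thioester exchange determined from spectra.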

CEM-SS = experiment: as §2; assay type: cell-based; conditions: cem-ss, 144 h, read-out: TC50 (the source's name); in short: as §3
[9] = Human immunodeficiency virus 1, RF, CEM-SS, 144 h

Compound | EC50 [1, 9] [µM] | selectivity ratio [2] | CC50 at 144 h [3] [µM] | also measured
CCCC(=O)OCSc1ccccc1C(=O)NCCNC(C)=O | 2.6 | 35.3 | 91.9 | 
CC(=O)Sc1ccccc1C(=O)NCCC(N)=O |  |  |  | Ka [4]: 84 M⁻¹ s⁻¹; Ka [5]: 84 M⁻¹ s⁻¹
CCCC(=O)OCSc1ccccc1C(=O)NCC(=O)NCc1ccccc1 | 4.8 | 6.1 | 29.3 | 
CCCC(=O)OC[Se]c1ccccc1C(=O)NCCC(N)=O | 8.6 | 1.22 | 10.5 | 
CCCC(=O)OCSc1ccccc1C(=O)NC1(C(N)=O)CCCC1 | < 8.2 |  | > 100 | 
CCCC(=O)OCSc1ccccc1C(=O)NCCC(N)=O | 2.4 |  | > 100 | Drug metabolism [6]: Metabolite_Detected
CCCC(=O)OCSc1ccccc1C(=O)N(C)CC(N)=O | > 100 |  | 55.3 | 
CCCC(=O)OCSc1ccccc1C(=O)N[C@H]1CCC[C@@H]1C(N)=O (racemic) |  |  | 31.2 | EC50 [1]: 0.9 µM; Selectivity Index [2]: 34.7
CCCC(=O)OC[Se]c1ccccc1C(=O)NCC(N)=O | > 100 |  | 6.8 | 
CCCC(=O)OCSc1ccccc1C(=O)N[C@@H]1CCC[C@H]1C(N)=O | 1.7 | 25.7 | 43.7 | 
CCCC(=O)OCSc1ccccc1C(=O)NCC(=O)OC | > 100 |  | 27.3 | 
CCCC(=O)OCSc1ccc(OC(F)(F)F)cc1C(=O)NC(C)(C)C(N)=O |  |  | < 56.1 | 
CCCC(=O)OCSc1ccccc1CC(=O)NCC(N)=O | > 100 |  | > 100 | 
CCCC(=O)OCSc1ccccc1C(=O)NCCCCCCC(N)=O | 1 | 10.4 | 10.4 | 
CCCC(=O)OCSc1ccccc1C(=O)NCC(=O)NCC(N)=O | 27.5 | > 3.64 | > 100 | 
CCCC(=O)OCSc1c(C)cccc1C(=O)NCCC(N)=O | > 100 |  |  | 
NC(=O)CCNC(=O)c1ccccc1S |  |  |  | pKa [7]: 5.83; Ke [8]: 0.0023
CCCC(=O)OCSc1ccccc1C(=O)NCC(=O)NCC(=O)OC | 4.9 | > 20.4 | > 100 | 
CCCC(=O)OCSc1ccccc1C(=O)NCC(=O)NC(C)C | 5 | 18.4 | 92 | 
CCCC(=O)OCSc1ccccc1C(=O)Nc1ccccc1C(N)=O | 5.1 | 9.82 | 50.1 | 
CCCC(=O)OCSc1ccccc1C(=O)NCCCNC(C)=O | 1.1 | 19.2 | 21.1 | 
CCCC(=O)OCSc1ccccc1C(=O)NCC(=O)NCCN(C)C | 6.6 | 11.6 | 76.9 | 
CCCC(=O)OCSc1ccccc1C(=O)NCC(=O)N(C)C | 4.7 | 8.15 | 38.3 | 
CCCC(=O)OCSc1ccccc1C(=O)NCCCCC(N)=O | 3.7 | 14 | 51.7 | 
CCCC(=O)OCSc1ccccc1C(=O)NCCCCCNC(C)=O | 3.9 | 2.36 | 9.2 | 

Compound | EC50 [1, 9] [µM] | selectivity ratio [2] | CC50 at 144 h [3] [µM] | also measured
CCCC(=O)OCSc1ccccc1C(=O)N[C@H]1CCC[C@H]1C(N)=O |  |  |  | EC50 [1]: 3 µM; Selectivity Index [2]: 28.3; CC50 (CEM-SS): 84.8 µM
CCCC(=O)OCSc1ccccc1C(=O)Nc1cccc(C(N)=O)c1 | 1.2 | 14.6 | 17.5 | 
CCCC(=O)OCSc1ccccc1C(N)=O | > 100 |  | 12.4 | 
CCCC(=O)OCSc1ccccc1C(=O)NCC(=O)NC | 1.4 | > 71.4 | > 100 | 
CCCC(=O)OCSc1ccccc1C(=O)NCCCCCC(N)=O | 3.1 | 5.26 | 16.3 | 
CCCC(=O)OCSc1ccccc1C(=O)Nc1ccc(C(N)=O)cc1 | 1.6 | 24.4 | 39 | 
CCCC(=O)OCSc1ccccc1C(=O)NCC(=O)NC(C)(C)C | 9.1 | 5.14 | 46.8 | 
CCCC(=O)OCSc1ccccc1C(=O)N1CCC[C@H]1C(N)=O | > 100 |  | > 100 | 
CCCCCNC(=O)CNC(=O)c1ccccc1SCOC(=O)CCC | 10.3 | 2.41 | 24.8 | 
NC(=O)CCNC(=O)c1cccc(S)c1 | > 100 |  | > 100 | 
CCCC(=O)OCSc1ccccc1C(=O)N[C@@H]1CCC[C@@H]1C(N)=O | 1.8 | 50 | 90 | 
CCCC(=O)OCSc1ccccc1C(=O)NCC(N)=O | 2.9 |  | > 100 | 
CCCC(=O)OCSc1ccccc1C(=O)N[C@H]1CCC[C@H]1C(N)=O (racemic) | 5.32 | 16.9 | 89.9 | 
CCCC(=O)OCSc1ccccc1C(=O)NCCCC(N)=O | 1.2 | 47.2 | 56.6 | 
CCCC(=O)OCSc1ccc(OC)cc1C(=O)NCCC(N)=O | 1.5 |  | > 100 | 
CCCC(=O)OCSc1ccccc1C(=O)NC | > 100 |  | 5.7 | 
C#CCNC(=O)CNC(=O)c1ccccc1SCOC(=O)CCC | 4.7 | 20.3 | 95.4 | 
CCCC(=O)OCSc1ccccc1C(=O)NCCCCNC(C)=O | 0.57 | 30.5 | 17.4 | 
CCCC(=O)OCSc1ccccc1C(=O)NCCCCCCNC(C)=O | 1.5 | 5.33 | 8 | 
CCCC(=O)OCSc1ccccc1C(=O)N(C)CC(=O)NC | > 100 |  | 62.5 | 
CCCC(=O)OCSc1ccccc1C(=O)N(C)CC(=O)N(C)C | > 100 |  | 57.3 | 
CCCC(=O)OCSc1ccccc1C(=O)N[C@H]1CCC[C@@H]1C(N)=O |  |  |  | EC50 [1]: 2.9 µM; Selectivity Index [2]: 15; CC50 (CEM-SS): 43.3 µM
CCCC(=O)OCSc1c(F)cccc1C(=O)NCCC(N)=O | > 100 |  |  | 
CCCC(=O)OCSc1ccccc1C(=O)OCC(N)=O | > 100 |  | 82.1 | 
